Measured values as given in ChEMBL document CHEMBL4819139, “Green synthesis of therapeutically active 1,3,4-oxadiazoles as antioxidants, selective COX-2 inhibitors and their in silico studies” (Bioorg Med Chem Lett, 2021).
In brackets after ≈: the same amount, converted by molar mass.

Key:
[1] = molecular target: Prostaglandin G/H synthase 1 (Homo sapiens, UniProt P23219); experiment: Inhibition of COX-1 (unknown origin)
[2] = molecular target: T1, Prostaglandin G/H synthase 2 (Homo sapiens, UniProt P35354); experiment: Inhibition of COX-2 (unknown origin)
T1 sequence (P35354 whole entry): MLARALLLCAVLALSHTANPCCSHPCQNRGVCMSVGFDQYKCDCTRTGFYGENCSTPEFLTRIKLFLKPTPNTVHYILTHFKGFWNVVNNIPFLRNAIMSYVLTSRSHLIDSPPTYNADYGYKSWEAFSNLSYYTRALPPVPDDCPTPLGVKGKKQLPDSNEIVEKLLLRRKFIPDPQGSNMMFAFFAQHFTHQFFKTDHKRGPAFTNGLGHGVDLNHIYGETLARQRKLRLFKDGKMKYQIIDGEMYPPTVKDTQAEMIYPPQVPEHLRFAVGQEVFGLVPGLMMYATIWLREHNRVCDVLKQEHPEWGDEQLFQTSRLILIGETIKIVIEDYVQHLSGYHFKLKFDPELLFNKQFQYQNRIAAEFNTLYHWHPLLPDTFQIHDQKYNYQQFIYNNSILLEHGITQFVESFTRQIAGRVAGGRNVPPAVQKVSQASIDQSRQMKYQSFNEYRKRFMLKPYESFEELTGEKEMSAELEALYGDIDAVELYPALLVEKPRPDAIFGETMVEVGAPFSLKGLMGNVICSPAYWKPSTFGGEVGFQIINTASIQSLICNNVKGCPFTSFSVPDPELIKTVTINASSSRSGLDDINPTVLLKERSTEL
How it was run: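 Percent COX-2 inhibition was measured at several compound concentrations. Mefenamic acid served as the reference standard.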

[3] = Antioxidant activity assessed as DPPH free radical scavenging activity in iron free medium; type: functional

Prostaglandin G/H synthase 1, sequence (P23219 whole entry): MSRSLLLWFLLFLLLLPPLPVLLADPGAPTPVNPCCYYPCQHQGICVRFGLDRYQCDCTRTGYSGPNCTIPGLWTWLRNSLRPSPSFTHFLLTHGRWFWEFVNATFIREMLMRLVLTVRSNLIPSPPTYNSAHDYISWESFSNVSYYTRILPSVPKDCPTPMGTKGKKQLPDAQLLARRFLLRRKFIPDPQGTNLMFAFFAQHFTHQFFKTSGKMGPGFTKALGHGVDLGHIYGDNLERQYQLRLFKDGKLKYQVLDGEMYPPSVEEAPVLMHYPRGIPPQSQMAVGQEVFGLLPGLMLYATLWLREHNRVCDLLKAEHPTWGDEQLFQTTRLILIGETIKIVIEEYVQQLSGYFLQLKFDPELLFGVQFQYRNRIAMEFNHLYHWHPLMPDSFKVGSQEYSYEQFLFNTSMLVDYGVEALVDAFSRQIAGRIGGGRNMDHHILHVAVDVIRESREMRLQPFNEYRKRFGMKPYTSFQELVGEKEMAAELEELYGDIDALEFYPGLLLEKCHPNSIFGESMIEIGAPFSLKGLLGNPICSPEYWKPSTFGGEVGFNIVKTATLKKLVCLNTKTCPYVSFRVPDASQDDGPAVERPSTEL

| SMILES | IC50 [1] | IC50 [2] | IC50 [3] |
| --- | --- | --- | --- |
| Cc1ccc2oc(=O)cc(CSc3nnc(CSc4nc5cc(Cl)ccc5o4)o3)c2c1 | 437 µM | 115 µM | 48.69 µg/mL (≈ 103 µM) |
| Cc1cc(C)c2c(CSc3nnc(CSc4nc5ccccc5o4)o3)cc(=O)oc2c1 | 1120 µM | 55.4 µM | 33.41 µg/mL (≈ 74 µM) |
| O=C1O[C@H]([C@@H](O)CO)C(O)=C1O [ASCORBIC ACID] |  |  | 25.74 µg/mL (≈ 146 µM) |
| Cc1cc(C)c2c(CSc3nnc(CSc4nc5cc(Cl)ccc5o4)o3)cc(=O)oc2c1 | 505 µM | 27.2 µM | 26.98 µg/mL (≈ 55.5 µM) |
| Cc1cccc(Nc2ccccc2C(=O)O)c1C [MEFENAMIC ACID] | 772 µM | 104 µM |  |
| COc1ccc2oc(=O)cc(CSc3nnc(CSc4nc5ccccc5o4)o3)c2c1 | 230 µM | 72.6 µM | 63.09 µg/mL (≈ 139 µM) |
| O=c1cc(CSc2nnc(CSc3nc4cc(Cl)ccc4o3)o2)c2ccc3ccccc3c2o1 | 558 µM | 22.3 µM | 23.95 µg/mL (≈ 47.1 µM) |
| Cc1ccc2oc(=O)cc(CSc3nnc(CSc4nc5ccccc5o4)o3)c2c1 | 562 µM | 45.6 µM | 24.04 µg/mL (≈ 54.9 µM) |

Next, values leading:

| IC50 [1] | IC50 [2] | IC50 [3] | SMILES |
| --- | --- | --- | --- |
| 226 µM | 51.9 µM | 45.86 µg/mL (≈ 96.8 µM) | O=c1cc(CSc2nnc(CSc3nc4ccccc4o3)o2)c2c(ccc3ccccc32)o1 |
| 308 µM | 29 µM | 27.73 µg/mL (≈ 58.8 µM) | Cc1ccc2c(CSc3nnc(CSc4nc5cc(Cl)ccc5o4)o3)cc(=O)oc2c1 |
| 642 µM | 34.8 µM | 26.78 µg/mL (≈ 52.7 µM) | O=c1cc(CSc2nnc(CSc3nc4cc(Cl)ccc4o3)o2)c2c(ccc3ccccc32)o1 |
| 1180 µM | 91.3 µM | 52.85 µg/mL (≈ 108 µM) | COc1ccc2oc(=O)cc(CSc3nnc(CSc4nc5cc(Cl)ccc5o4)o3)c2c1 |
| 919 µM | 27.1 µM | 23.71 µg/mL (≈ 50.1 µM) | O=c1cc(CSc2nnc(CSc3nc4ccccc4o3)o2)c2ccc3ccccc3c2o1 |
| 199 µM | 54.3 µM | 49.87 µg/mL (≈ 114 µM) | Cc1ccc2c(CSc3nnc(CSc4nc5ccccc5o4)o3)cc(=O)oc2c1 |
